WT yeast gro inh: growth inhibition of WT strain, primary screen, mitochondrial fusion inhibitor project, WT and mutant strains, chemical genetic; 190,000 tested, 2.1% active; AID 1362, 2008; mitochondrial fusion phenotypic screen; inhibition, % at 10 µM; in the data active means inhibition above about 58%; tested in S. cerevisiae
RAM inhibit: inhibitors of the yeast RAM network, primary screen, dse1pr::URA3 reporter, 5-FOA selection; S. cerevisiae dse1pr::URA3 reporter, 5-FOA growth OD615, 2 d; analog-sensitive cbk1-as2 kinase mutant strain; inhibition, % at 50 µM; 190,000 tested, 1.8% active; AID 868, 2007;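 active means inhibition above a set limit, 3 SD over mean compound inhibition, cut at about 8.4% in these data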;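 further: 0% = DMSO-only wells with no growth and 100% = 10 µM 1-NA-PP1 full growth; inhibition rescues growth on 5-FOA so higher OD means more RAM inhibition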
L major viab: Leishmania major promastigote growth inhibition, primary screen; Leishmania major promastigotes, resazurin fluorescence viability; inhibition, % at 10 µM; 200,000 tested, 9% active; AID 1063, 2008; in the data active means inhibition above about 50%;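 further: promastigotes grown with compound for 44 hours at 28 °C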
ABCG2 block: ABCG2 efflux pump inhibitors, primary screen, multiplex with ABCB1, IgMXP3 cells, flow cytometry; Broad substrate specificity ATP-binding cassette transporter ABCG2 (Homo sapiens), Q9UNQ0; JC-1 efflux; inhibition, % at 6.6 µM; 190,000 tested, 0.1% active; AID 1325, 2008;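 active means inhibition above 80%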;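 further: 0% = DMSO and 100% = nicardipine control wells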
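Measure – % inhibition of efflux relative to nicardipine and DMSO · Test system – ABCG2 IgMXP3 and barcoded ABCB1 CCRF-Adr cell mix · Control set – nicardipine as high control, DMSO as low control · Compound – one concentration, 6.6 µM final · Signal – flow cytometry of retained JC-1 fluorescence · Timing – 10 min exposure at 25 °C with rotation, no wash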
ABCB1 block: ABCB1 efflux pump inhibitors, primary screen, cell-based, multiplex, flow cytometry, ABCG2 counter-screen; ATP-dependent translocase ABCB1 (Homo sapiens), P08183; CCRF-Adr cells, JC-1 efflux; inhibition, % at 6.6 µM; 190,000 tested, 0.067% active; AID 1326, 2008; in the data active means inhibition above about 40%;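 further: 0% = vehicle and 100% = reference inhibitor; higher value means more JC-1 retained so stronger ABCB1 efflux block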
An asterisk follows results filed as active. The list is not random: actives were taken first. Their share in the collection is about 12%.

`O=C(NC1CCCCC1)c1ccc(S(=O)(=O)c2ccccc2Cl)c([N+](=O)[O-])c1` gave WT yeast gro inh -10, RAM inhibit 1, L major viab 3, ABCG2 block 2 and ABCB1 block 0.
`CCCn1c(=O)c(C(=O)OCC)c(O)c2cc(Br)ccc21` gave WT yeast gro inh -9, RAM inhibit 9.8*, L major viab -7, ABCG2 block 13 and ABCB1 block 0.
For CC(=O)c1cccc(NC(=O)COC(=O)c2n[nH]c3ccccc23)c1 the results were WT yeast gro inh -16, RAM inhibit 1, L major viab 3, ABCG2 block 5 and ABCB1 block 0.
For CCc1nnc(SCC(=O)Nc2ccccc2Cl)nc1CC the results were WT yeast gro inh -20, RAM inhibit 1, L major viab -9, ABCG2 block 2 and ABCB1 block 0.
Cc1onc(-c2c(F)cccc2Cl)c1C(=O)NC1CCSC1=O (stereo not given) was read as WT yeast gro inh 10, RAM inhibit 0, L major viab -1, ABCG2 block 1 and ABCB1 block 0.
For CCCC(=O)Nc1ccc2oc(-c3ccncc3)nc2c1 the results were WT yeast gro inh -2, RAM inhibit 2, L major viab -2, ABCG2 block 2 and ABCB1 block 0.
For Cc1ccc2nc(-c3ccc(SCC(=O)Nc4nc(C)cs4)nc3)[nH]c2c1 the results were WT yeast gro inh -5, RAM inhibit 2, L major viab 53* and ABCG2 block 5.
For COc1cccc(CNC(=O)CCC2CCCN(C(=O)c3ccc(OC)o3)C2)c1 (stereo not given) the results were WT yeast gro inh 4, RAM inhibit -1, L major viab -6, ABCG2 block 1 and ABCB1 block 0.
`Cc1ccc(C(C(=O)NC(C)(C)C)N(Cc2ccco2)C(=O)CCC(=O)Nc2nccs2)cc1` (stereo not given) gave L major viab 0.
Screening COc1ccc(Cl)cc1N(CC(=O)Nc1ccccc1C(=O)NCc1ccco1)S(C)(=O)=O returned WT yeast gro inh -17, RAM inhibit 1, L major viab 83*, ABCG2 block 0 and ABCB1 block 0.
Screening COc1cccc(OCCOCCNCCO)c1 returned WT yeast gro inh 1, RAM inhibit 1, L major viab 9, ABCG2 block 2 and ABCB1 block 1.
`O=C(c1ccccc1)C(CCC(CN1CCOCC1)C(=O)c1ccccc1)CN1CCOCC1` (stereo not given) gave WT yeast gro inh 49, RAM inhibit 2, L major viab 100*, ABCG2 block 2 and ABCB1 block 1.
CCN(CC)C(=O)c1ccc(COc2ccccc2Cl)cc1 was read as WT yeast gro inh 31, RAM inhibit 0, L major viab 63*, ABCG2 block 5 and ABCB1 block 1.
O=C(Nc1ccc(Cl)c(Cl)c1)N1CCC(N2CCCCC2)CC1 was read as WT yeast gro inh 0, RAM inhibit 0, L major viab 91*, ABCG2 block 0 and ABCB1 block 0.
O=C(/C=C1\NC2(CCCC2)Cc2ccccc21)C(=O)N/N=C/c1ccc(O)c(O)c1 was read as WT yeast gro inh 7, RAM inhibit 0, L major viab 62*, ABCG2 block -7 and ABCB1 block -1.
For CCCCCC1CC(CC(=O)NC(=S)Nc2ccccc2Cl)C(=O)O1 (stereo not given) the results were WT yeast gro inh 61*, RAM inhibit 4, L major viab -8, ABCG2 block 1 and ABCB1 block 0.
For COc1ccc(NC(=O)c2cc(-c3ccccc3OC)on2)cc1 the results were WT yeast gro inh 0, RAM inhibit 2, L major viab -9, ABCG2 block 4 and ABCB1 block 1.
`N=c1c2c(n(Cc3ccc(F)cc3)c3c1CCC3)CCC2` gave WT yeast gro inh 66*, RAM inhibit 1, L major viab 100*, ABCG2 block 0 and ABCB1 block 0.
`CCOC(=O)C1CCN(C(=O)/C=C/c2cccs2)CC1` gave WT yeast gro inh 1, RAM inhibit 2, L major viab -2, ABCG2 block 4 and ABCB1 block 1.

Screening results deposited in PubChem BioAssay by several laboratories.
